In ChEMBL document CHEMBL3632508, “Discovery of α-mangostin as a novel competitive inhibitor against mutant isocitrate dehydrogenase-1” (Bioorg Med Chem Lett, 2015):
Calls of active or inactive are those of the source. The rule behind the calls is not given here.

Key:
[1] = target: Isocitrate dehydrogenase [NADP] cytoplasmic (Homo sapiens, UniProt O75874, R132H); assay: Competitive inhibition of IDH1-R132H mutant (unknown origin) using a-ketoglutarate and NADPH as substrate by steady state kinetic analysis
Procedure, shortened: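 IDH1-R132H in buffer of 150 mM NaCl, 20 mM Tris–Cl pH 7.5, 10 mM MnCl₂, 150 μM β-NADPH, 0.03% (w/v) BSA; α-ketoglutarate varied to reach maximal activity; steady-state kinetic parameters fitted with an enzyme kinetics module.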

[2] = system: Isocitrate dehydrogenase [NADP] cytoplasmic (Homo sapiens), O75874 [R132H]; assay: Inhibition of IDH1-R132H mutant in human MCF10A cells assessed as decrease in histone H3 trimethylated lysine level (H3K9me3) at 5 uM incubated for 30 mins by Western blotting method; assay type: cell-based; conditions: MCF-10A
Procedure, shortened: (§1)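 Isogenic IDH1 (+/R132H) MCF10A cells, compared with IDH1 (+/+) cells, given 5 μM compound; lysed in SDS buffer, protein by BCA, SDS-PAGE, PVDF transfer; probed overnight at 4 °C with H3K4me3, H3K9me3, H3K27me3, H3K36me3 or H3K79me3 antibodies, total H3 as reference; HRP secondary, ECL detection.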

[3] = system: Isocitrate dehydrogenase [NADP] cytoplasmic (Homo sapiens), O75874 [R132H]; assay: Inhibition of IDH1-R132H mutant in human MCF10A cells assessed as decrease in histone H3 trimethylated lysine level (H3K4me3) at 5 uM incubated for 30 mins by Western blotting method; assay type: cell-based; conditions: MCF-10A; procedure, shortened: as §1
[4] = Cytotoxicity against IDH1 expressing human MCF10A cells assessed as cell viability at 5 uM after 24 hrs by hemacytometer counting method; assay type: cell-based; conditions: mcf-10a
Procedure, shortened: (§2)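 Isogenic CRISPR-made IDH1 (+/+) and IDH1 (+/R132H) MCF10A cells seeded at 5.0 × 10⁴ per well, exposed to 5 μM compound, harvested at indicated times (24 h), viable cells counted by hemacytometer; mean ± standard deviation, Student t-test, n = 6.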

[5] = system: Isocitrate dehydrogenase [NADP] cytoplasmic (Homo sapiens), O75874 [R132H]; assay: Inhibition of IDH1-R132H mutant in human MCF10A cells assessed as decrease in histone H3 trimethylated lysine level (H3K27me3) at 5 uM incubated for 30 mins by Western blotting method; assay type: cell-based; conditions: MCF-10A; procedure, shortened: as §1
[6] = system: Isocitrate dehydrogenase [NADP] cytoplasmic (Homo sapiens), O75874 [R132H]; assay: Inhibition of IDH1-R132H mutant in human MCF10A cells assessed as increase in 5-fC level at 5 uM incubated for 24 hrs by DAPI staining based fluorescence microscopy; assay type: cell-based; conditions: MCF-10A
Procedure, shortened: (§3)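 Isogenic IDH1 (+/+) and (+/R132H) MCF10A cells on coverslips (5 × 10⁴ per well), 16 h at 37 °C, then 5 μM compound for 24 h; fixed in 4% paraformaldehyde, blocked, stained overnight with anti-5mC, 5hmC or 5fC antibodies; FITC secondary with DAPI, imaged by fluorescence microscopy.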

[7] = system: Isocitrate dehydrogenase [NADP] cytoplasmic (Homo sapiens), O75874 [R132H]; assay: Inhibition of IDH1-R132H mutant in human MCF10A cells assessed as decrease in histone H3 trimethylated lysine level (H3K36me3) at 5 uM incubated for 30 mins by Western blotting method; assay type: cell-based; conditions: MCF-10A; procedure, shortened: as §1
[8] = Cytotoxicity against IDH1-R132H mutant expressing human MCF10A cells assessed as cell viability at 5 uM after 24 hrs by hemacytometer counting method; assay type: cell-based; conditions: mcf-10a; procedure, shortened: as §2
[9] = system: Isocitrate dehydrogenase [NADP] cytoplasmic (Homo sapiens), O75874 [R132H]; assay: Inhibition of IDH1-R132H mutant in human MCF10A cells assessed as decrease in 5-methylcytosine level at 5 uM incubated for 24 hrs by DAPI staining based fluorescence microscopy; assay type: cell-based; conditions: MCF-10A; procedure, shortened: as §3
[10] = system: Isocitrate dehydrogenase [NADP] cytoplasmic (Homo sapiens), O75874 [R132H]; assay: Inhibition of IDH1-R132H mutant in human MCF10A cells assessed as decrease in histone H3 trimethylated lysine level (H3K79me3) at 5 uM incubated for 30 mins by Western blotting method; assay type: cell-based; conditions: MCF-10A; procedure, shortened: as §1
[11] = system: Isocitrate dehydrogenase [NADP] cytoplasmic (Homo sapiens), O75874 [R132H]; assay: Inhibition of IDH1-R132H mutant in human MCF10A cells assessed as increase in 5-hmC level at 5 uM incubated for 24 hrs by DAPI staining based fluorescence microscopy; assay type: cell-based; conditions: MCF-10A; procedure, shortened: as §3
[12] = system: Isocitrate dehydrogenase [NADP] cytoplasmic (Homo sapiens), O75874 [R132H]; assay: Inhibition of human IDH1 R132H mutant expressed in IPTG-induced Escherichia coli BL21 cells assessed as oxidation of NADPH to NADP+ after 5 mins by spectrophotometry; design: concentration or dose not given beside the values
[13] = target: Isocitrate dehydrogenase [NADP] cytoplasmic (Homo sapiens) (UniProt O75874); assay: Inhibition of human IDH1 expressed in IPTG-induced Escherichia coli BL21 cells assessed as reduction of NADP+ to NADPH after 5 mins by spectrophotometry; design: concentration or dose not given beside the values
Sequence of Isocitrate dehydrogenase [NADP] cytoplasmic (Homo sapiens) (O75874 whole entry): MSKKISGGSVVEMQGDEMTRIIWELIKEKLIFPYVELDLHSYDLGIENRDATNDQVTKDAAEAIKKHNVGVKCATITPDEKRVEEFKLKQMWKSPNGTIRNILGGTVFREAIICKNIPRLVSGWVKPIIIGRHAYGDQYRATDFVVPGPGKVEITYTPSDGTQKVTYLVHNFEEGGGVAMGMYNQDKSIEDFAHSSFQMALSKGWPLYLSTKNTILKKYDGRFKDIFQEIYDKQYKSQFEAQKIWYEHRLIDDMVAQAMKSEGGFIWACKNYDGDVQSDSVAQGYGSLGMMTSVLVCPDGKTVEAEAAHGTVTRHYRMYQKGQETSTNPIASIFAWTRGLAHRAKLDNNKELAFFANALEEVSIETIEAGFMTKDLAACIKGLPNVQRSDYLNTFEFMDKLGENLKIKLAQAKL

Sequence of Isocitrate dehydrogenase [NADP] cytoplasmic (Homo sapiens), O75874 [R132H] (O75874 whole entry R132H): as the sequence (O75874 whole entry) above, with R132H counted along it
Sequence of Isocitrate dehydrogenase [NADP] cytoplasmic (O75874 2-414 R132H limits assumed): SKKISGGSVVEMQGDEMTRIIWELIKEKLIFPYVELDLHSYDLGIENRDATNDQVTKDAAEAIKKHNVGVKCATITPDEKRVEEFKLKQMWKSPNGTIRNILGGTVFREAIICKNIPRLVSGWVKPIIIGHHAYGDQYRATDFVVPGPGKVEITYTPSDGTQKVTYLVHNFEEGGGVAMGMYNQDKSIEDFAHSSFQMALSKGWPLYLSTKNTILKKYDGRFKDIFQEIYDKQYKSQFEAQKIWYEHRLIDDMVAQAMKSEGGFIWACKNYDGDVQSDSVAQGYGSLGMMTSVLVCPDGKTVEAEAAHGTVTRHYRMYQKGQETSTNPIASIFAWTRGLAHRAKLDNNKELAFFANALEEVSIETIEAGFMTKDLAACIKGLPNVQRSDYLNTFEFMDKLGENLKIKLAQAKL

CC(C)=CCc1c(O)cc2oc3cc(O)c(O)c(CC=C(C)C)c3c(=O)c2c1O
Ki ([1]; read-out: Ki): 3.17 µM

C=CCOc1cc2oc3cc(O)c(CC=C(C)C)c(O)c3c(=O)c2c(CC=C(C)C)c1OC
Ki ([1]; read-out: Ki): 17.4 µM

COc1c(O)cc2oc3cc(O)c(CC=C(C)C)c(O)c3c(=O)c2c1CC=C(C)C [MANGOSTIN]
inhibition [2]: Active
Ki ([1]; read-out: Ki): 2.85 µM
inhibition [3]: Active
Activity [4]: Non-toxic
inhibition [5]: Active
inhibition [6]: Active
inhibition [7]: Active
Activity [8]: Non-toxic
inhibition [9]: Active
inhibition [10]: Active
inhibition [11]: Active

CC(C)=CCc1c(O)cc2oc3cc(O)c(OCc4cn(CC(=O)OC(C)(C)C)nn4)c(CC=C(C)C)c3c(=O)c2c1O
Ki [1]: Not Active

COc1cc2oc3cc(O)c(OC)c(CC=C(C)C)c3c(=O)c2c(O)c1CC=C(C)C
Ki ([1]; read-out: Ki): 12 µM

CCN(CC)C(=O)Oc1cc2oc3cc(O)c(CC=C(C)C)c(O)c3c(=O)c2c(CC=C(C)C)c1OC
Ki [1]: Not Active

CCN(CC)C(=O)Oc1cc2oc3cc(O)c(OC)c(CC=C(C)C)c3c(=O)c2c(O)c1CC=C(C)C
Ki [1]: Not Active

COc1c(OC(=O)N2CCOCC2)cc2oc3cc(O)c(CC=C(C)C)c(O)c3c(=O)c2c1CC=C(C)C
Ki [1]: Not Active

C=CCOc1cc2oc3cc(O)c(OC)c(CC=C(C)C)c3c(=O)c2c(O)c1CC=C(C)C
Ki [1]: Not Active

C=C[C@]1(C)CC[C@@]2(C)C3=CCC[C@](C)(CO)[C@@H]3CC[C@@H]2C1
Activity [12]: 116%
Activity [13]: 106%

CC(C)=CCc1c(O)c(CC=C(C)C)c2oc3c(O)ccc(O)c3c(=O)c2c1O
Activity [12]: 93.9%
Activity [13]: 89.9%

C=C(C)[C@@H]1CC[C@]2(C(=O)O)CC[C@]3(C)[C@H](CC[C@@H]4[C@@]5(C)CC[C@H](O)C(C)(C)[C@@H]5CC[C@]43C)[C@@H]12
Activity [12]: 112%
Activity [13]: 102%

COc1ccc(C(=O)O[C@H]2[C@@H]3C=CO[C@@H](O[C@@H]4O[C@H](CO)[C@@H](O)[C@H](O)[C@H]4O)[C@@H]3[C@@]3(CO)O[C@@H]23)cc1O
Activity [12]: 103%
Activity [13]: 102%

C=CCc1cc(OC)c(O)c(OC)c1
Activity [12]: 104%
Activity [13]: 101%

O=c1cc(-c2ccc(O)c(O)c2)oc2cc(O)cc(O)c12
Activity [12]: 93.6%
Activity [13]: 96.8%

CC(C)=CCOc1c2occc2cc2ccc(=O)oc12
Activity [12]: 102%
Activity [13]: 99%

CC[C@H](CC[C@@H](C)[C@H]1CC[C@H]2[C@@H]3CC=C4C[C@@H](O[C@@H]5O[C@H](CO)[C@@H](O)[C@H](O)[C@H]5O)CC[C@]4(C)[C@H]3CC[C@]12C)C(C)C
Activity [12]: 103%
Activity [13]: 94.6%

C[C@@H](C(=O)O)[C@@]1(C)CC[C@H]2[C@@](C)(CC[C@@]3(C)[C@@H]4CC(C)(C)CC[C@]4(C)CC[C@]23C)[C@@H]1CC(=O)O
Activity [12]: 90.9%
Activity [13]: 108%

C=C1CC[C@@H]2[C@](C)(CCC[C@]2(C)C(=O)O)[C@H]1CCc1ccoc1
Activity [12]: 92.8%
Activity [13]: 100%

COc1ccc(-c2oc3c(CC=C(C)C)c(O)cc(O)c3c(=O)c2O)cc1
Activity [12]: 94.6%
Activity [13]: 97.9%

C=C(C)C(C)CC[C@@H](C)[C@H]1CC[C@@]2(C)[C@@H]3CC[C@H]4C(C)(C)C(=O)CC[C@]4(C)C3=CC[C@]12C (stereo not given in full)
Activity [12]: 124%
Activity [13]: 106%

O=C(O)c1cc(O)c(O)c(O)c1
Activity [12]: 103%
Activity [13]: 97.4%
